The test system of experiment [1] is Dengue virus. The experiment in a line: Antiviral activity against Dengue virus infected in african green monkey Vero cells administered before viral challenge after 3 days by viral plaque assay. In kind it is functional, organism-based. Put shortly:
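Monolayers seeded at 1 × 10^4 cells per well were pretreated for 180 min at 37°C with inhibitor at two noncytotoxic concentrations. They were then inoculated with DENV at moi 1 for 60 min at 37°C. Supernatant harvested 3 days postinfection was titrated by plaque assay. Activity was called at ≥five-fold (0.7 log) titer decrease.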

In experiment [2] the test system is Dengue virus. Nature of the experiment: Antiviral activity against Dengue virus infected in african green monkey Vero cells administered after viral challenge after 3 days by viral plaque assay. The format is functional, organism-based. Put shortly: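 Cells were seeded at 1 × 10^4 per well and infected with DENV at moi 1. Protein kinase inhibitors were then added at two noncytotoxic concentrations, set beforehand by MTT assay in Vero cells. After 3 days, infectious yield in the supernatant was titrated by plaque assay. Activity was called at ≥five-fold (0.7 log) titer decrease.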

The subject of experiment [3] is Dengue virus. Nature of the experiment: Inhibition of viral spread in Dengue virus-infected human Huh7 cells assessed as accumulation of viral envelope protein within perinuclear region at 2.5 uM after 6 days by immunofluorescence assay relative to control. The format is functional, organism-based. Particulars: Huh-7. The procedure, abridged:
(§1)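 Vero, Huh-7 or C6/36 cells were infected with DENV2 at moi 1 and then treated with 2.5 μM inhibitor or DMSO. Cells were fixed at days 4, 5 and 6 postinfection and stained for envelope protein by immunofluorescence. Envelope localization, including perinuclear accumulation, and infection of surrounding cells were compared with the DMSO control.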

The subject of experiment [4] is dengue virus type 2. Nature of the experiment: Antiviral activity against Dengue virus 2 infected in human Huh7 cells. Particulars: Huh-7. The format is functional, organism-based. Put shortly:
(§2)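 Vero, Huh-7 or C6/36 cells were infected with DENV2 at moi 1. Inhibitor was then added at noncytotoxic concentrations of 50 nM–5 μM for three days. Virus titer in the culture supernatant was measured by plaque assay.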

For experiment [5], the system named is Dengue virus. Nature of the experiment: Inhibition of viral spread in Dengue virus-infected asian tiger mosquito C6/36 cells assessed as accumulation of viral envelope protein within perinuclear region at 2.5 uM after 6 days by immunofluorescence assay relative to control. The format is functional, organism-based. Put shortly:
as §1

For experiment [6], the system named is Dengue virus. The experiment in a line: Inhibition of viral spread in Dengue virus-infected african green monkey Vero cells assessed as accumulation of viral envelope protein within perinuclear region at 2.5 uM after 5 days by immunofluorescence assay relative to control. The format is functional, organism-based. The procedure, abridged: as §1
The test system of experiment [7] is dengue virus type 2. The experiment in a line: Antiviral activity against Dengue virus 2 infected in asian tiger mosquito C6/36 cells. The format is functional, organism-based. The procedure, abridged: as §2
In experiment [8] the test system is Dengue virus. The experiment in a line: Inhibition of viral spread in Dengue virus-infected human Huh7 cells assessed as accumulation of viral envelope protein within perinuclear region at 2.5 uM after 5 days by immunofluorescence assay relative to control. In kind it is functional, organism-based. Particulars: Huh-7. The procedure, abridged:
as §1

In experiment [9] the test system is Dengue virus. Nature of the experiment: Inhibition of viral spread in Dengue virus-infected african green monkey Vero cells assessed as accumulation of viral envelope protein within perinuclear region at 2.5 uM after 4 days by immunofluorescence assay relative to control. The format is functional, organism-based. The procedure, abridged:
as §1

Experiment [10] concerns Dengue virus. The experiment in a line: Inhibition of viral spread in Dengue virus-infected african green monkey Vero cells assessed as accumulation of viral envelope protein within perinuclear region at 2.5 uM after 6 days by immunofluorescence assay relative to control. In kind it is functional, organism-based. The procedure, abridged: as §1
The test system of experiment [11] is Dengue virus. The experiment in a line: Inhibition of viral spread in Dengue virus-infected asian tiger mosquito C6/36 cells assessed as accumulation of viral envelope protein within perinuclear region at 2.5 uM after 5 days by immunofluorescence assay relative to control. In kind it is functional, organism-based. Put shortly:
as §1

In experiment [12] the test system is Dengue virus. The experiment in a line: Inhibition of viral spread in Dengue virus-infected asian tiger mosquito C6/36 cells assessed as accumulation of viral envelope protein within perinuclear region at 2.5 uM after 4 days by immunofluorescence assay relative to control. In kind it is functional, organism-based. Put shortly: as §1
Experiment [13] relates to Dengue virus. The experiment in a line: Inhibition of viral spread in Dengue virus-infected human Huh7 cells assessed as accumulation of viral envelope protein within perinuclear region at 2.5 uM after 4 days by immunofluorescence assay relative to control. In kind it is functional, organism-based. Particulars: Huh-7. The procedure, abridged: as §1
Experiment [14] deals with dengue virus type 2. Nature of the experiment: Antiviral activity against Dengue virus 2 infected in african green monkey Vero cells. The format is functional, organism-based. Put shortly: as §2
In experiment [15] the test system is dengue virus type 2. The experiment in a line: Antiviral activity against Dengue virus 2 NGC infected in african green monkey Vero cells after 3 days by immunofluorescence assay. The format is functional, organism-based. As to conditions: 72 h. The procedure, abridged: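 DENV2 NGC was adsorbed to Vero monolayers at moi 1 for 60 min at 37°C with 5% CO2, then washed with PBS. Inhibitor was added at 0.02–10 μM final in 0.25% DMSO and incubated for 3 days. Cells were fixed and stained with anti-E mAb, FITC secondary and DAPI. Infected cells were counted in four automated-microscope fields per well and compared with DMSO-treated infected wells. IC50 came from nonlinear regression.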

In another experiment the test system is dengue virus type 4. The experiment in a line: Antiviral activity against Dengue virus 4 H241 infected in african green monkey Vero cells. In kind it is functional, organism-based.
The next experiment deals with Modoc virus. Nature of the experiment: Antiviral activity against Modoc virus M544 infected in african green monkey Vero cells. In kind it is functional, organism-based.
Experiment [16] is described as follows: Inhibition of p38 MAPK.
The subject of a further experiment is dengue virus type 1. Nature of the experiment: Antiviral activity against Dengue virus 1 Hawaii infected in african green monkey Vero cells. The format is functional, organism-based.
The nature of experiment [17]: Inhibition of PDGFR.
The next experiment concerns dengue virus type 3. The experiment in a line: Antiviral activity against Dengue virus 3 H87 infected in african green monkey Vero cells. In kind it is functional, organism-based.
For experiment [18], the system named is dengue virus type 2. Nature of the experiment: Inhibition of Dengue virus 2 assembly in african green monkey Vero cells assessed as virus-induced membrane structures at 2.5 uM after 4 days postinfection by electron microscopy. In kind it is functional, organism-based. The procedure, abridged:
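DENV2-infected Vero cells were treated with 2.5 μM inhibitor, with DMSO-treated infected cells and DMSO-treated mock-infected cells as controls. At 4 days postinfection, cells were fixed in 2.5% glutaraldehyde plus 2.0% paraformaldehyde at 4°C for 24 h. Samples were embedded, sectioned and examined by transmission electron microscopy for virus particles and virus-induced membranes.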

In the next experiment the test system is Poliovirus 1. Nature of the experiment: Antiviral activity against Poliovirus 1 infected in african green monkey Vero cells. In kind it is functional, organism-based.

Activity, EC50 and IC50 data for 18 compounds are collected here from ChEMBL document CHEMBL1156446, “c-Src protein kinase inhibitors block assembly and maturation of dengue virus” (Proc Natl Acad Sci U S A, 2007).

Calls of active or inactive are those of the source. The rule behind the calls is not given here.

Consider `Cc1ccc(Nc2nccc(-c3ccccc3)n2)cc1F`, for which the outcome in the experiment on Dengue virus [1] was Active.

In the case of `Brc1c(Br)c(Br)c2[nH]nnc2c1Br`, the result in the experiment on Dengue virus [2] and in the experiment with Dengue virus [1] was Active.

For the compound `Cn1cc(/C=C2\C(=O)Nc3ccc(S(N)(=O)=O)cc32)c2ccccc21`, the result in the experiment on Dengue virus [2] and in the experiment on Dengue virus [1] was Active.

On to `CN1CCN(CCOc2cc(OC3CCOCC3)c3c(Nc4c(Cl)ccc5c4OCO5)ncnc3c2)CC1`, for which the outcome in the experiment with Dengue virus [3], with Dengue virus [2], in the experiment on Dengue virus [5], with Dengue virus [6], in the experiment with Dengue virus [8] and in the experiment on Dengue virus [9] was Active. Also, the outcome in the experiment with Dengue virus [10], in the experiment on Dengue virus [11], with Dengue virus [12] and in the experiment with Dengue virus [13] was Active. In addition, the Activity entry with dengue virus type 2 [4], in the experiment on dengue virus type 2 [7] and in the experiment with dengue virus type 2 [14] was “Dose-dependent effect” throughout.

With `Cc1ccc(NC(=O)c2ccc(CN3CCN(C)CC3)cc2)cc1Nc1nccc(-c2cccnc2)n1`, the outcome with Dengue virus [1] was Active.

Take `O=S(=O)(c1cccc2c(I)cccc12)N1CCCNCC1`: the outcome in the experiment with Dengue virus [2] was Active.

Take `N#C/C(=C\c1ccc(O)c(O)c1)C(N)=O`: the outcome in the experiment with Dengue virus [2] was Active.

Consider `CCN(CC)CCNC(=O)c1c(C)[nH]c(/C=C2\C(=O)Nc3ccc(Cl)cc32)c1C`, for which the outcome in the experiment on Dengue virus [2] was Active.

`O=C(O)c1cc(N(Cc2ccccc2O)Cc2cc(O)ccc2O)ccc1O`: in the experiment on Dengue virus [2], the result was Active.

As to `NC(=O)c1cccc(-c2cc(Nc3ccc(OC(F)(F)F)cc3)ncn2)c1`, the outcome in the experiment on Dengue virus [2] and with Dengue virus [1] was Active.

For the compound `O=C1Cc2c([nH]c3ccc(Br)cc23)-c2ccccc2N1`, the result in the experiment on Dengue virus [2] was Active.

As to `COc1cc2ncnc(Nc3cccc(Br)c3)c2cc1OC`, the result with Dengue virus [2] was Active.

`CNc1ncc2c(n1)N(C)C(=O)N(c1cc(NC(=O)c3cc(-n4cnc(C)c4)cc(C(F)(F)F)c3)ccc1C)C2`: the outcome in the experiment on Dengue virus [2] and in the experiment on Dengue virus [1] was Active.

In the case of `COc1cc2ncnc(Nc3ccc(Oc4ccccc4)cc3)c2cc1OC`, the result in the experiment on Dengue virus [2] and in the experiment with Dengue virus [1] was Active.

On to `O=C(O)c1cc(NCc2cc(O)ccc2O)ccc1O`, for which, in the experiment with Dengue virus [2], the outcome was Active.

Turning to `CC(C)(C)c1nc2c3ccc(F)cc3c3c(=O)[nH]ccc3c2[nH]1`, the outcome in the experiment on Dengue virus [1] was Active.

Usually EC50 stands for the concentration needed to bring the measured effect to its halfway point. In the case of `COc1c(C)c2c(c(O)c1C/C=C(\C)CCC(=O)O)C(=O)OC2` [MYCOPHENOLIC ACID], the EC50 in the experiment on dengue virus type 2 [15] was found to be 5700 nM.

As usually defined, the IC50 is the midpoint of a concentration-inhibition curve. Consider `Cc1nc(Nc2ncc(C(=O)Nc3c(C)cccc3Cl)s2)cc(N2CCN(CCO)CC2)n1` [DASATINIB], for which the outcome in the experiment on Dengue virus [3], in the experiment on Dengue virus [2], in the experiment on Dengue virus [5], with Dengue virus [6], in the experiment with Dengue virus [8] and in the experiment on Dengue virus [9] was Active. Further, the result in the experiment with Dengue virus [10], in the experiment with dengue virus type 2 [18], with Dengue virus [11], with Dengue virus [12] and in the experiment with Dengue virus [13] was Active. Further, the Activity result in the experiment with dengue virus type 4, in the experiment with dengue virus type 2 [4], with Modoc virus, in the experiment with dengue virus type 1, in the experiment with dengue virus type 3 and in the experiment with dengue virus type 2 [7] was “Dose-dependent effect” throughout. Moreover, in the experiment on dengue virus type 2 [14], the Activity result is “Dose-dependent effect”. Besides, the half-inhibitory concentration (IC50) in experiment [16] amounted to 100 nM; in [17], 28 nM. For the same compound, the result in the experiment on Poliovirus 1 was inactive.
